MEKK3 PB1 HTS: raises or lowers MEK5 binding to the human MEKK3 PB1 domain | Q99759 | bead-based flow cytometry, Alexa488-MEK5 binding to MEKK3; actives lie on both sides; 0 = blocked by unlabeled MEK5, 100 = vehicle | binding response (% of control), % at 10 µM | actives 1.4% (n = 290,000);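 active = binding response more than 3 SD above or below the average of its plate-row segment, actives on both sides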;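 also: Alexa488 bead fluorescence after subtracting the streptavidin-only scavenger bead signal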
Target sequence (Q99759 whole entry, looked up, the tested form may be a part): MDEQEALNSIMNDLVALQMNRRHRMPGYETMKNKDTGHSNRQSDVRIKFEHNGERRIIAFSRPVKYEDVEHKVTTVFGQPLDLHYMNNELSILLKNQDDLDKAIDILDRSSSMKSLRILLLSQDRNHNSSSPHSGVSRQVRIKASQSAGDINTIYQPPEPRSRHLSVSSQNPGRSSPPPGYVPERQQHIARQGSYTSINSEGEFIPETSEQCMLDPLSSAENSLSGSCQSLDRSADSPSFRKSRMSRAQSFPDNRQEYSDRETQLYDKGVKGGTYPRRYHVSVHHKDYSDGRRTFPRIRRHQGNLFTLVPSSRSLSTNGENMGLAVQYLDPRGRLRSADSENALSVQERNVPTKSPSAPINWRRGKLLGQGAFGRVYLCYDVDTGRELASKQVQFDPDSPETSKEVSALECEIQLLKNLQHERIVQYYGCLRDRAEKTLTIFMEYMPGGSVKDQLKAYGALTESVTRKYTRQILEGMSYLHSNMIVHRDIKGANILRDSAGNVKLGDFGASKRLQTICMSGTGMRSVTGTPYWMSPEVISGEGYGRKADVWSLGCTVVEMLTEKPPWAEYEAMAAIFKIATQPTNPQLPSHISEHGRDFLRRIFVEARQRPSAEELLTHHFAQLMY
MEKK2wt PB1 HTS: raises or lowers MEK5 binding to wildtype human MEKK2 PB1 domain. AID 1531. bead flow cytometry, Alexa488-MEK5 binding to MEKK2 WT; actives lie on both sides. Q9Y2U5. actives 1.1% (n = 290,000). binding response (% of control), % at 10 µM; in the data active = binding response below about 67% or above about 130%
T cruzi repl: blocks replication of Trypanosoma cruzi; T. cruzi beta-gal in NIH3T3, luminescence, 90 h; inhibition, % (concentration not given with the values); actives 1.4% (n = 300,000);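 active = mean inhibition across valid replicates above about 55%, limit read from the data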;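 also: signal also drops with host cell toxicity which is not excluded here; 0% = plate median of DMSO wells and 100% = zero luminescence signal; higher percent means less beta-gal luminescence so fewer parasites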
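Material: NIH/3T3 host cells with β-galactosidase reporter T. cruzi; Input: 5,000 host fibroblasts per well; Medium: DMEM, 2% fetal bovine serum; Compound: 50 nL DMSO compound solution per well; Schedule: 3 h host attachment, then at least 90 h co-culture; Detection: luminescent β-galactosidase signal after 60 min lysis.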
NS3 helicase inh: HCV NS3 helicase inhibition; NS3 helicase DNA unwinding, Cy5 molecular beacon fluorescence; inhibition, % at 10.9 µM; actives 0.56% (n = 290,000);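 active = inhibition above the mean of all tested compounds plus 3 SD, set per campaign, cut at about 35% in these data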;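 also: 0% = DMSO wells and 100% = thioflavine S control wells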
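System: NS3 helicase fragment of HCV / Schedule: 1 h at 25 °C / Control set: DMSO alone as 0% and 110 µM thioflavine S as 100% / Reagent: Cy5/quencher beacon DNA duplex and ATP to start / Technique: Cy5 fluorescence / Replication: singlicate / Evaluation: % inhibition of end-to-start signal ratio versus controls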
FID counter: displaces DNA intercalator in HCV helicase counter-screen; DNA fluorescent intercalator displacement, fluorescence; inhibition, % at 7.9 µM; actives 0.17% (n = 290,000); in the data active = inhibition above about 37%;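 also: 0% = vehicle and 100% = reference compound; higher means more ethidium bromide displaced from hairpin DNA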
MEKK2mut PB1 HTS: signal of MEK5 binding to mutant human MEKK2 PB1 domain | percent response, % at 10 µM | AID 1530 | actives 0.35% (n = 290,000) | bead flow cytometry, Alexa488-MEK5 binding to MEKK2 mutant; in the data active = percent response above about 24%, passing the limit was not always enough
MEKK2wt confirm: raises or lowers MEK5 binding to wildtype human MEKK2, retest | shares compounds with MEKK3 PB1 HTS | bead flow cytometry, Alexa488-MEK5 binding to MEKK2 WT; actives lie on both sides | binding response (% of control), % at 10 µM | actives 2.4% (n = 5,900) | AID 1892; in the data active = binding response below about 16% or above about 210%; inactive = in between
MEKK2mut confirm: signal of MEK5 binding to mutant human MEKK2, retest | actives 2% (n = 5,900) | bead flow cytometry, Alexa488-MEK5 binding to MEKK2 mutant | shares compounds with MEKK3 PB1 HTS | percent response, % at 10 µM; in the data active = percent response mostly above about 71%, no sharp cut-off; inactive = mostly below about 38%;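 also: higher means compound restores mutant binding toward wildtype level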
MEKK3 confirm: confirmation of inhibitors of MEK5 binding to human MEKK3. actives 1.8% (n = 5,900). binding response (% of control), % at 10 µM. bead flow cytometry, Alexa488-MEK5 binding to MEKK3; stronger effect = lower value. AID 1894. shares compounds with MEKK3 PB1 HTS;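 active = binding response below 72% of control, or above a set upper limit, though filed actives all read lower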;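 also: 100% = DMSO only wells and 0% = binding blocked by excess unlabeled MEK5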
* hit, by the source's call; [ ] = dose if it differs, or a comment. Rows were chosen to be rich in hits. Some 4.1% of all compounds tested hit in one or more screens of this group.

How did CC(C)CNC(=O)CN1C(=O)NC(Cc2c[nH]c3ccccc23)C1=O (stereo unspecified) do in these assays?
MEKK3 PB1 HTS: 67*[inhibitor]; MEKK2wt PB1 HTS: 76; T cruzi repl: -4; NS3 helicase inh: 4; FID counter: 0; MEKK2mut PB1 HTS: -27; MEKK2wt confirm: 110; MEKK2mut confirm: 9; MEKK3 confirm: 105

Results for CCc1ccccc1NC(=O)CSc1nc2n[nH]c(C)c2c(=N)n1-c1ccc(OC)cc1 ?
MEKK3 PB1 HTS: 107; MEKK2wt PB1 HTS: 106; NS3 helicase inh: -2; FID counter: -15; MEKK2mut PB1 HTS: 13

What do the screens show for `COc1ccc(C[C@H]2CN3C(=NC[C@@H]3Cc3ccccc3)N2CCNC(=O)c2ccc(C)c(Br)c2)cc1`?
MEKK3 PB1 HTS: 109; MEKK2wt PB1 HTS: 271*; T cruzi repl: 48; NS3 helicase inh: -69; FID counter: 16; MEKK2mut PB1 HTS: 132*; MEKK2wt confirm: 200; MEKK2mut confirm: 56; MEKK3 confirm: 102

What do the screens show for `CCOC(=O)CC(=O)CSc1ncnc2c1nnn2-c1ccc(OC)cc1`?
MEKK3 PB1 HTS: 104; MEKK2wt PB1 HTS: 99; T cruzi repl: -15; NS3 helicase inh: 18; FID counter: -1; MEKK2mut PB1 HTS: -5

How did O=C(CCC(=O)N(CC(=O)NC1CCCCC1)c1ccc(F)cc1)Nc1ccccn1 do in these assays?
MEKK3 PB1 HTS: 102; MEKK2wt PB1 HTS: 102; T cruzi repl: 9; NS3 helicase inh: 9; FID counter: -19; MEKK2mut PB1 HTS: 1

How did COc1ccc(C(CCNCc2ccc(N(C)C)cc2)c2ccccc2)cc1 (stereo unspecified) do in these assays?
MEKK3 PB1 HTS: 109; MEKK2wt PB1 HTS: 159*; T cruzi repl: 29; NS3 helicase inh: -59; FID counter: 11; MEKK2mut PB1 HTS: 22; MEKK2wt confirm: 137; MEKK2mut confirm: 11; MEKK3 confirm: 98

How did Nc1[nH]n(-c2ccccc2)c(=O)c1N=Nc1ccc2c(c1)OCO2 do in these assays?
MEKK3 PB1 HTS: 84; MEKK2wt PB1 HTS: 92; T cruzi repl: 12; NS3 helicase inh: -6; FID counter: 3; MEKK2mut PB1 HTS: -8

What do the screens show for `Cn1cnnc1Sc1ccc(C(=O)OCC(=O)Nc2cc(Cl)cc(Cl)c2)cc1[N+](=O)[O-]`?
MEKK3 PB1 HTS: 137*; MEKK2wt PB1 HTS: 119; T cruzi repl: -10; NS3 helicase inh: 1; FID counter: 5; MEKK2mut PB1 HTS: 3; MEKK2wt confirm: 124; MEKK2mut confirm: 15; MEKK3 confirm: 99

Results for COc1cccc(NC(=O)N2CCCC2C(=O)NCc2ccccc2)c1 (stereo unspecified) ?
MEKK3 PB1 HTS: 63*[inhibitor]; MEKK2wt PB1 HTS: 55*[inhibitor]; T cruzi repl: -11; NS3 helicase inh: 0; FID counter: -9; MEKK2mut PB1 HTS: -16; MEKK2wt confirm: 93; MEKK2mut confirm: -5; MEKK3 confirm: 97

How did COc1ccccc1NC(=S)N1CCN(c2cccc(C)c2C)CC1 do in these assays?
MEKK3 PB1 HTS: 101; MEKK2wt PB1 HTS: 97; T cruzi repl: 20; NS3 helicase inh: -20; FID counter: -19; MEKK2mut PB1 HTS: -6

Results for COc1ccccc1NC(=O)c1ccc(CSc2ccccc2)o1 ?
MEKK3 PB1 HTS: 105; MEKK2wt PB1 HTS: 109; T cruzi repl: -2; NS3 helicase inh: -9; FID counter: -24; MEKK2mut PB1 HTS: 7
